Source: ChEMBL document CHEMBL1137650, “An OXA-66/OXA-51-like carbapenemase and possibly an efflux pump are associated with resistance to imipenem in Acinetobacter baumannii” (2007)
Converted amounts (≈) assume the structure as drawn.

Columns and labels:
Assay type in all cases: functional
[1] = system: Acinetobacter baumannii; test: Antibacterial activity against imipenem-resistant Acinetobacter baumannii ISAB ab1254(r) by broth dilution method in presence of 2 ug/ml efflux pump inhibitor carbonyl cyanide m-chlorophenyl-hydrazone
[2] = system: Acinetobacter baumannii; test: Ratio of MIC for Acinetobacter baumannii ISAB ab8(r) to MIC for Acinetobacter baumannii ISAB ab8(r) in presence of 2 ug/ml efflux pump inhibitor carbonyl cyanide m-chlorophenyl-hydrazone
[3] = system: Acinetobacter baumannii; test: Ratio of MIC for Acinetobacter baumannii ISAB ab1254(r) to MIC for Acinetobacter baumannii ISAB […] in presence of 2 ug/ml efflux pump inhibitor carbonyl cyanide m-chlorophenyl-hydrazone
[4] = system: Acinetobacter baumannii; test: Antibacterial activity against imipenem-susceptible Acinetobacter baumannii ab3 by broth dilution method
Summary of the method: (§1)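 Clinical isolates were collected at three Taiwan hospitals (1993–2003) and grown in tryptic soy broth at 37°C for 18 h. MIC by broth dilution following CLSI recommendations.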

[5] = system: Acinetobacter baumannii; test: Antibacterial activity against imipenem-susceptible Acinetobacter baumannii ab4 by broth dilution method; summary of the method: as §1
[6] = system: Acinetobacter baumannii; test: Antibacterial activity against imipenem-susceptible Acinetobacter baumannii ab8 by broth dilution method; summary of the method: as §1
[7] = system: Acinetobacter baumannii; test: Antibacterial activity against imipenem-susceptible Acinetobacter baumannii ab12 by broth dilution method; summary of the method: as §1
[8] = system: Acinetobacter baumannii; test: Antibacterial activity against imipenem-susceptible Acinetobacter baumannii ab20 by broth dilution method; summary of the method: as §1
[9] = system: Acinetobacter baumannii; test: Antibacterial activity against imipenem-susceptible Acinetobacter baumannii ab1308 by broth dilution method
Summary of the method: (§2)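 Clinical A. baumannii isolates collected at three Taiwanese hospitals, routinely grown in tryptic soy broth at 37°C for 18 h. MICs (μg ml⁻¹) were determined by broth dilution following CLSI recommendations, or by Etest strips following the manufacturer's instructions.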

[10] = system: Acinetobacter baumannii; test: Antibacterial activity against imipenem-susceptible Acinetobacter baumannii ab1254 by broth dilution method; summary of the method: as §1
[11] = system: Acinetobacter baumannii; test: Antibacterial activity against imipenem-susceptible Acinetobacter baumannii ab1316 by broth dilution method; summary of the method: as §2
[12] = system: Acinetobacter baumannii; test: Antibacterial activity against imipenem-intermediate Acinetobacter baumannii ab1297 by broth dilution method; summary of the method: as §2
[13] = system: Acinetobacter baumannii; test: Antibacterial activity against imipenem-resistant Acinetobacter baumannii ab1265 by broth dilution method; summary of the method: as §1
[14] = system: Acinetobacter baumannii; test: Antibacterial activity against imipenem-resistant Acinetobacter baumannii ab1266 by broth dilution method; summary of the method: as §1
[15] = system: Acinetobacter baumannii; test: Antibacterial activity against imipenem-resistant Acinetobacter baumannii abh9 by broth dilution method; summary of the method: as §1
[16] = system: Acinetobacter baumannii; test: Antibacterial activity against imipenem-resistant Acinetobacter baumannii abh11 by broth dilution method; summary of the method: as §1
[17] = system: Acinetobacter baumannii; test: Antibacterial activity against imipenem-resistant Acinetobacter baumannii abh13 by broth dilution method; summary of the method: as §1
[18] = system: Acinetobacter baumannii; test: Antibacterial activity against imipenem-resistant Acinetobacter baumannii abh14 by broth dilution method; summary of the method: as §1
[19] = system: Acinetobacter baumannii; test: Antibacterial activity against imipenem-resistant Acinetobacter baumannii abh17 by broth dilution method; summary of the method: as §1
[20] = system: Acinetobacter baumannii; test: Antibacterial activity against imipenem-resistant Acinetobacter baumannii abh18 by broth dilution method; summary of the method: as §1
[21] = system: Acinetobacter baumannii; test: Antibacterial activity against imipenem-resistant Acinetobacter baumannii abh20 by broth dilution method; summary of the method: as §1
[22] = system: Acinetobacter baumannii; test: Antibacterial activity against imipenem-resistant Acinetobacter baumannii abh26 by broth dilution method; summary of the method: as §1
[23] = system: Acinetobacter baumannii; test: Antibacterial activity against imipenem-resistant Acinetobacter baumannii abh29 by broth dilution method; summary of the method: as §1
[24] = system: Acinetobacter baumannii; test: Antibacterial activity against imipenem-resistant Acinetobacter baumannii abh36 by broth dilution method; summary of the method: as §1
[25] = system: Acinetobacter baumannii; test: Antibacterial activity against imipenem-resistant Acinetobacter baumannii abh37 by broth dilution method; summary of the method: as §1
[26] = system: Acinetobacter baumannii; test: Antibacterial activity against imipenem-resistant Acinetobacter baumannii abh39 by broth dilution method; summary of the method: as §1
[27] = system: Acinetobacter baumannii; test: Antibacterial activity against imipenem-resistant Acinetobacter baumannii ISAB ab8(r) by broth dilution method
[28] = system: Acinetobacter baumannii; test: Antibacterial activity against imipenem-resistant Acinetobacter baumannii ISAB ab1254(r) by broth dilution method
[29] = system: Acinetobacter baumannii; test: Antibacterial activity against imipenem-resistant Acinetobacter baumannii ISAB ab8(r) by broth dilution method in presence of 2 ug/ml efflux pump inhibitor carbonyl cyanide m-chlorophenyl-hydrazone

In the case of `C[C@@H](O)[C@H]1C(=O)N2C(C(=O)O)=C(S[C@@H]3CN[C@H](C(=O)N(C)C)C3)[C@H](C)[C@H]12` [MEROPENEM], the MIC [1] is reported as 3 µg/mL, the “fold change (FC)” value [2] is reported as 2 and the “fold change (FC)” value [3] is reported as 2. The MIC [4] was 0.38 µg/mL (≈ 0.991 µM), the MIC [5] was 0.5 µg/mL (≈ 1.3 µM) and the MIC [6] was 0.5 µg/mL (≈ 1.3 µM). It also gave an MIC [7] of 0.5 µg/mL (≈ 1.3 µM), an MIC [8] of 0.75 µg/mL (≈ 1.96 µM) and an MIC [9] of 0.75 µg/mL (≈ 1.96 µM). It also gave an MIC [10] of 0.75 µg/mL (≈ 1.96 µM), an MIC [11] of 1.5 µg/mL (≈ 3.91 µM) and an MIC [12] of 32 µg/mL (≈ 83.4 µM). The MIC [13] was greater than 32 µg/mL, the MIC [14] was greater than 32 µg/mL and the MIC [15] was greater than 32 µg/mL. For the same compound, the MIC [16] was greater than 32 µg/mL, the MIC [17] was greater than 32 µg/mL and the MIC [18] was greater than 32 µg/mL. It also gave an MIC [19] of 16 µg/mL (≈ 41.7 µM), an MIC [20] of 32 µg/mL (≈ 83.4 µM) and an MIC [21] of 32 µg/mL (≈ 83.4 µM). It also gave an MIC [22] of 32 µg/mL (≈ 83.4 µM), an MIC [23] greater than 32 µg/mL and an MIC [24] greater than 32 µg/mL. The MIC [25] was 32 µg/mL (≈ 83.4 µM), the MIC [26] was 32 µg/mL (≈ 83.4 µM) and the MIC [27] was 8 µg/mL (≈ 20.9 µM). It also gave an MIC [28] of 6 µg/mL (≈ 15.6 µM) and an MIC [29] of 4 µg/mL.
